{
  "source": "ChEMBL document CHEMBL5338759",
  "about": "“N-Phenyl-1-(phenylsulfonyl)-1H-1,2,4-triazol-3-amine as a New Class of HIV-1 Non-nucleoside Reverse Transcriptase Inhibitor” (J Med Chem, 2023)",
  "key": {"[1]": {"experiment": "Metabolic stability in human liver microsome measured up to 60 mins presence of NADPH", "type": "ADME", "settings": "microsomes, 1 h"}, "[2]": {"experiment": "Tmax in BALB/c mouse brain at 250 mg/kg, IG measured at 0.5 to 24 hrs by HPLC-MS analysis", "type": "ADME, organism-based", "settings": "po, time 0.5-24 hrs", "method_in_brief": "(§1)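 Mice averaging 20 g (24 animals) were fasted 1 h before and 1 h after dosing. They received 250 mg/kg as 0.5 ml suspension in 1% CMC, 0.05% Tween 80 by intragastric intubation. Blood and brain were taken after decapitation at 0.5, 1, 2, 3, 5, 8 and 24 h (3 per time point). Plasma was frozen at -20°C and brain at -120 °C. Quantification was by UPLC-HRMS (ESI+, EIC m/z 476.0691) against plasma-matrix standards. Parameters were derived by noncompartmental analysis; LLOQ 5 ng/ml, with values below it set to 2.5.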"}, "[3]": {"experiment": "Subacute toxicity in BALB/c mouse assessed as pathological change in heart at 25 to 250 mg/kg, IG measured daily for 30 days by H and E staining based histological analysis", "type": "organism-based", "settings": "in vivo, po, 720 h, dose 25-250 mg/kg, time 30 day", "method_in_brief": "(§2)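 Male Balb/C mice (17 per group) received 25 or 250 mg/kg intragastrically in 1% starch gel once daily for 30 days, against starch gel controls. Internal organs were examined macroscopically after the study. Sections were paraffin-embedded and stained with hematoxylin and eosin.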"}, "[4]": {"experiment": "Subacute toxicity in BALB/c mouse assessed as pathological change in spleen at 25 to 250 mg/kg, IG measured daily for 30 days by H and E staining based histological analysis", "type": "organism-based", "settings": "in vivo, po, 720 h, dose 25-250 mg/kg, time 30 day", "method_in_brief": "as §2"}, "[5]": {"experiment": "Subacute toxicity in BALB/c mouse assessed as effect on thymus weight at 25 to 250 mg/kg, IG measured daily for 30 days", "type": "organism-based", "settings": "in vivo, po, 720 h, dose 25-250 mg/kg, time 30 day"}, "[6]": {"experiment": "Selectivity ratio of IC50 for antiviral activity against wild type HIV1 IIIB infected in human TZM-bl cells to IC50 for antiviral activity against HIV1 harboring K103N mutant infected in human TZM-bl cells", "type": "toxicity, cell-based", "settings": "human immunodeficiency virus 1", "method_in_brief": "(§3)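 TZM-bl cells (2x10⁵/mL) with 15 µg/mL DEAE-dextran were infected with HIV-1 IIIB, A17 (K103N/Y181C) IIIB variant, or NL4-3-based NNRTI-resistant mutants. Compound was present at 0.05–500 nM (DMSO held constant, 0.005% or 0.05%) for 48 hr at 37°C, 5% CO₂.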"}, "[7]": {"experiment": "Neurotoxicity in mouse primary neurons assessed as loss of MAP-2 intensity at 0.0001 to 10 uM incubated for 48 hrs by semi-quantitative analysis", "settings": "neuron"}, "[8]": {"experiment": "Subacute toxicity in BALB/c mouse assessed as effect on spleen weight at 25 to 250 mg/kg, IG measured daily for 30 days", "type": "organism-based", "settings": "in vivo, po, 720 h, dose 25-250 mg/kg, time 30 day"}, "[9]": {"system": "Human immunodeficiency virus", "experiment": "Antiviral activity against wild type HIV IIIB infected in human TZM-bl cells", "type": "functional, organism-based", "settings": "Human immunodeficiency virus 1, IIIB", "method_in_brief": "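TZM-bl cells (2x10⁵/mL) infected with HIV-1 IIIB grown in H9 cells, with 15 µg/mL DEAE-dextran; serial dilutions from 10 mM DMSO stocks, DMSO held constant (0.005% or 0.05%); 37°C, 5% CO₂, 48 hr; cells lysed, luciferase RLU read.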"}, "[10]": {"experiment": "Tmax in BALB/c mouse plasma at 250 mg/kg, IG measured at 0.5 to 24 hrs by HPLC-MS analysis", "type": "ADME, organism-based", "settings": "in vivo, po, time 0.5-24 hrs", "method_in_brief": "as §1"}, "[11]": {"experiment": "Metabolic stability in mouse liver microsome measured up to 60 mins presence of NADPH", "type": "ADME", "settings": "microsomes, 1 h"}, "[12]": {"experiment": "Selectivity ratio of IC50 for antiviral activity against wild type HIV1 IIIB infected in human TZM-bl cells to IC50 for antiviral activity against HIV1 harboring L100I/K103N double mutant infected in human TZM-bl cells", "type": "toxicity, cell-based", "settings": "human immunodeficiency virus 1", "method_in_brief": "as §3"}, "[13]": {"system": "Human immunodeficiency virus 1", "experiment": "Antiviral activity against HIV1 harboring A17 mutant infected in human TZM-bl cells", "type": "functional, organism-based", "settings": "Human immunodeficiency virus 1, TZM-bl", "method_in_brief": "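TZM-bl cells (2x10⁵/mL) were infected with mutant virus in the presence of 15 µg/mL DEAE-dextran. A17 (IIIB variant) was grown in H9 cells; the other mutants were NL4-3-based plasmids transfected into 293T cells, then expanded in H9 cells. Compounds were tested at 0.05–500 nM (DMSO constant within an assay) for 48 hr at 37°C. Read-out was luciferase RLU from lysed cells, with at least 6 replicates over multiple days.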"}, "[14]": {"experiment": "AUC (0 to infinity) in BALB/c mouse plasma at 250 mg/kg, IG measured at 0.5 to 24 hrs by HPLC-MS analysis", "type": "ADME, organism-based", "set-up": "time 0.5-24 hrs, dose 250 mg/kg, route ig", "settings": "in vivo, po", "method_in_brief": "as §1"}, "[15]": {"experiment": "Subacute toxicity in BALB/c mouse assessed as reduction in reticulocytes count at 25 to 250 mg/kg, IG measured daily for 30 days", "type": "organism-based", "settings": "in vivo, po, 720 h, dose 25-250 mg/kg, time 30 day"}, "TZM": {"system": "TZM", "experiment": "Cytotoxicity against human TZM-bl cells assessed as reduction in viability incubated for 48 hrs by CellTiter-Blue cell viability assay"}, "[16]": {"experiment": "Subacute toxicity in BALB/c mouse assessed as reduction in platelets count at 25 to 250 mg/kg, IG measured daily for 30 days", "type": "organism-based", "settings": "in vivo, po, 720 h, dose 25-250 mg/kg, time 30 day"}, "[17]": {"experiment": "Selectivity index, ratio of CC50 for cytotoxicity against human TZM-bl cells assessed as reduction in cell viability by MTS assay to EC50 for antiviral activity against wild type HIV1 IIIB infected in human TZM-bl cells", "type": "toxicity, cell-based", "settings": "read-out: Ratio CC50/EC50"}, "[18]": {"experiment": "Subacute toxicity in BALB/c mouse assessed as reduction in total protein level at 25 to 250 mg/kg, IG measured daily for 30 days", "type": "organism-based", "settings": "in vivo, po, 720 h, dose 25-250 mg/kg, time 30 day", "method_in_brief": "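Dosing was daily intragastric 25 or 250 mg/kg in 1% starch gel (0.2 ml/20 g) for 30 days in male Balb/C mice, 17 per group, with starch gel controls. After the final dose, mice were fasted for 2 h with water available, then bled. Serum was clotted for 30 min at room temperature and centrifuged at 3500 rpm. Total protein, urea, creatinine, AST, ALT and alkaline phosphatase were assayed and compared by Mann-Whitney with Holm-Šídák, p < 0.05.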"}, "[19]": {"experiment": "Subacute toxicity in BALB/c mouse assessed as body weight gain at 25 to 250 mg/kg, IG measured daily for 30 days", "type": "organism-based", "settings": "in vivo, po, 720 h, dose 25-250 mg/kg, time 30 day", "method_in_brief": "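Male Balb/C mice (17 per group, initial weight 20.9 ± 0.8 g) were dosed intragastrically once daily for 30 days at 25 or 250 mg/kg. Doses were given as 2.5 or 25 mg/ml suspensions in 1% starch gel at 0.2 ml per 20 g; controls received starch gel alone. Weight, coat, mucous membranes and excretion were recorded throughout.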"}, "[20]": {"system": "Human immunodeficiency virus 1", "experiment": "Antiviral activity against HIV1 harboring L100I/K103N double mutant infected in human TZM-bl cells", "type": "functional, organism-based", "settings": "Human immunodeficiency virus 1, TZM-bl"}, "[21]": {"experiment": "Subacute toxicity in BALB/c mouse assessed as reduction in hematocrit level at 25 to 250 mg/kg, IG measured daily for 30 days", "type": "organism-based", "settings": "in vivo, po, 720 h, dose 25-250 mg/kg, time 30 day"}},
  "data": [
    {"compound": "N#C/C=C/c1ccc2c(S(=O)(=O)n3nc(Nc4ccc(C#N)c(Cl)c4)nc3N)cccc2c1", "values": [
      {"measurement": "Stability", "setting": "[1]", "value": "Stable"},
      {"measurement": "Tmax", "setting": "[2]", "value": 2, "unit": "h"},
      {"measurement": "Activity", "setting": "[3]", "value": "Non-Toxic"},
      {"measurement": "Activity", "setting": "[4]", "value": "Non-Toxic"},
      {"measurement": "Activity", "setting": "[5]", "value": "Non-Toxic"},
      {"measurement": "Ratio IC50", "setting": "[6]", "value": 8.9},
      {"measurement": "Activity", "setting": "[7]", "value": "Non-Toxic"},
      {"measurement": "Activity", "setting": "[8]", "value": "Non-Toxic"},
      {"measurement": "IC50", "setting": "[9]", "value": 0.31, "unit": "nM"},
      {"measurement": "Tmax", "setting": "[10]", "value": 0.7, "unit": "h"},
      {"measurement": "Stability", "setting": "[11]", "value": "Stable"},
      {"measurement": "Ratio IC50", "setting": "[12]", "value": 75},
      {"measurement": "EC50", "setting": "[13]", "value": 0.689, "unit": "nM"},
      {"measurement": "IC50", "setting": "[13]", "value": 1.3, "unit": "nM"},
      {"measurement": "AUC", "setting": "[14]", "value": 427.7, "unit": "µg·h/mL"},
      {"measurement": "Activity", "setting": "[15]", "value": "Non-Toxic"},
      {"measurement": "CC50", "setting": "TZM", "value": 4800, "unit": "nM"},
      {"measurement": "Activity", "setting": "[16]", "value": "Non-Toxic"},
      {"measurement": "selectivity ratio", "setting": "[17]", "value": 10000},
      {"measurement": "Activity", "setting": "[18]", "value": "Non-Toxic"},
      {"measurement": "Activity", "setting": "[19]", "value": "Non-Toxic"},
      {"measurement": "IC50", "setting": "[20]", "value": 1050, "unit": "nM"},
      {"measurement": "Activity", "setting": "[21]", "value": "Non-Toxic"}
    ]}
  ]
}
